Data taken from ChEMBL document CHEMBL5154717, “Identification of thiophene-benzenesulfonamide derivatives for the treatment of multidrug-resistant tuberculosis” (Eur J Med Chem, 2022).
pIC50: −log10 of the molar value. ≈ marks a conversion by molar mass, not a printed value.

Assays:
[1] = Cytotoxicity against African green monkey Vero cells measured by MTT assay; assay type: toxicity, cell-based; conditions: African green monkey (Chlorocebus sabaeus)
Procedure, shortened: (§1)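 Vero, HepG2 and mouse J774A.1 cells grown in RPMI 1640 with 10% FBS. MTT read-out in 96-well format.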

[2] = Selectivity index, Ratio of IC50 for Vero cells over MIC for Mycobacterium tuberculosis H37Rv; assay type: toxicity; conditions: monkey
[3] = tested on: Mycobacterium tuberculosis; test: Antimycobacterial activity against Mycobacterium tuberculosis H37Rv measured by MABA assay; assay type: functional
Procedure, shortened: (§2)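 Microplate Alamar Blue assay against replicating M. tuberculosis H37Rv or clinical isolates. MIC is the lowest concentration giving ≥90% reduction in fluorescence relative to the mean of replicate bacterium-only controls.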

[4] = Metabolic stability in human hepatocytes assessed as half-life at 1 uM measured by LC-MS/MS analysis; assay type: ADME, cell-based, Hepatocyte
Procedure, shortened: (§3)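 Compound at 1 µM with hepatocytes at 1 million cells/mL final; human hepatocytes are mixed donor, mouse are male. Incubated at 37 °C in CO2 at ~100 rpm. Sampled at 0, 15, 30, 60, 90 and 120 min, quenched in ice-cold ACN/MeOH with internal standard. Parent remaining measured by LC-MS/MS.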

[5] = Metabolic stability in human hepatocytes assessed as compound remaining at 1 uM measured by LC-MS/MS analysis; assay type: ADME, cell-based, Hepatocyte; conditions: read-out: Stability; procedure, shortened: as §3
[6] = tested on: Mycobacterium tuberculosis; test: Antimycobacterial activity against Mycobacterium tuberculosis 13946 clinical isolate measured by MABA assay; assay type: functional; procedure, shortened: as §2
[7] = Metabolic stability in mouse hepatocytes assessed as compound remaining at 1 uM measured by LC-MS/MS analysis; assay type: ADME, cell-based, Hepatocyte; conditions: read-out: Stability; procedure, shortened: as §3
[8] = Cytotoxicity against human HepG2 cells measured by MTT assay; assay type: toxicity, cell-based; procedure, shortened: as §1
[9] = tested on: Mycobacterium tuberculosis; test: Antimycobacterial activity against Mycobacterium tuberculosis 14862 clinical isolate measured by MABA assay; assay type: functional; procedure, shortened: as §2
[10] = Cytotoxicity against mouse J774.A1 cells measured by MTT assay; assay type: toxicity, cell-based; procedure, shortened: as §1
[11] = Metabolic stability in mouse hepatocytes assessed as half-life at 1 uM measured by LC-MS/MS analysis; assay type: ADME, cell-based, Hepatocyte; procedure, shortened: as §3
[12] = target: Voltage-gated inwardly rectifying potassium channel KCNH2 (Homo sapiens, UniProt Q12809); test: Inhibition of hERG; assay type: toxicity
Procedure, shortened: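 Electrophysiological recording of hERG current at 30, 10, 3.0, 1.0 and 0.3 µM, run in duplicate for IC50.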

J774.A1 = test: Antimycobacterial activity against Mycobacterium tuberculosis H37Rv infected in mouse J774.A1 cells assessed as change in log10 CFU at 5 ug/ml; assay type: functional; conditions: dose 5 µg/ml
Procedure, shortened: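 Mouse J774A.1 macrophages infected with M. tuberculosis H37Rv, test compound at final 10 or 5 µg/mL. Read-out is intracellular log10 CFU; Δlog10 CFU = untreated minus treated. Triplicates in at least three separate experiments.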

Chain of Voltage-gated inwardly rectifying potassium channel KCNH2 (Q12809 whole entry): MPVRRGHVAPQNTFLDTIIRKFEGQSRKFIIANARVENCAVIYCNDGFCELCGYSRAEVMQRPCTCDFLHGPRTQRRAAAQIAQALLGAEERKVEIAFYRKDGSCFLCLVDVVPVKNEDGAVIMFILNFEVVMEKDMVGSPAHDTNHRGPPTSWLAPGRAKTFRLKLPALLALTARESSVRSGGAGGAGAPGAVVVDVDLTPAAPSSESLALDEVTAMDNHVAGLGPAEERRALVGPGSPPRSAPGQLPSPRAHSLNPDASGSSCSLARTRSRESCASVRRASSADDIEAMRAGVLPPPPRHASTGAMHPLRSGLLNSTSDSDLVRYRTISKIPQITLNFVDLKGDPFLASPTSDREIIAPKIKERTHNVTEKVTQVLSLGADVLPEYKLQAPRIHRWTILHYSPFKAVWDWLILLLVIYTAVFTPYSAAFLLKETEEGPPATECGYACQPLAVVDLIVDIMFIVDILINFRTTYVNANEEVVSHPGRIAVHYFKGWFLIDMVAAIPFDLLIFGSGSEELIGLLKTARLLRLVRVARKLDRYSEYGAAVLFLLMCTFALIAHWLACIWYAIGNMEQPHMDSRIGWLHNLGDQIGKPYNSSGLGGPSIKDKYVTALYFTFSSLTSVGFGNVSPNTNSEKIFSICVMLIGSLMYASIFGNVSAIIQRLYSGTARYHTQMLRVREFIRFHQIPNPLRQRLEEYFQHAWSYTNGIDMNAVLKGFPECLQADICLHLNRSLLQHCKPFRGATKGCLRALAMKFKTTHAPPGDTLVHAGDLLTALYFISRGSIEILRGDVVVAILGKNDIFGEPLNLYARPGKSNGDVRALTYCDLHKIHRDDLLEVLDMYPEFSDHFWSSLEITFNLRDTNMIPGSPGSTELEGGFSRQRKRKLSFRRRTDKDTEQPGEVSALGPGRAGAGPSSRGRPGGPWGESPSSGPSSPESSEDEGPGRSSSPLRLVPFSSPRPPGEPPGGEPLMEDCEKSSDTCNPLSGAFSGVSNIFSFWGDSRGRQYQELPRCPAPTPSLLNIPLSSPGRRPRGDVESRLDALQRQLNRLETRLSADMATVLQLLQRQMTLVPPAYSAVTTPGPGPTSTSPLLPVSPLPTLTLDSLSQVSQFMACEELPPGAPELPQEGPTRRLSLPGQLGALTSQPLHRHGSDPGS

Row | Structure (SMILES) | IC50 [1] | selectivity ratio [2] | MIC [3] | also measured
1 | COC(=O)NC(=O)c1ccsc1NC(=O)c1ccc(C(=O)N2CCCCC2)cc1 | > 64 µg/mL | > 337 | 0.19 µg/mL (≈ 0.457 µM) | –
2 | CCOC(=O)NC(=O)c1ccsc1NC(=O)c1ccc(S(=O)(=O)N2CCCCC2)cc1 | 18.6 µg/mL (≈ 39.9 µM) | 619 | 0.03 µg/mL (≈ 0.0644 µM) | half-life at 1 µM [4]: 29.9 min; remaining at 1 µM [5]: 49.8%; MIC [6]: < 0.016 µg/mL; remaining at 1 µM [7]: 66.3%; IC50 [8]: 38.8 µg/mL (≈ 83.3 µM); MIC [9]: < 0.016 µg/mL; IC50 [10]: 34.3 µg/mL (≈ 73.7 µM); half-life at 1 µM [11]: 50.6 min
3 | CCOC(=O)NC(=O)c1ccsc1NC(=O)c1ccc(S(=O)(=O)Nc2ccc(OC)cc2)cc1 | – | – | 3.64 µg/mL (≈ 7.23 µM) | –
4 | CCCOC(=O)NC(=O)c1ccsc1NC(=O)c1ccc(S(=O)(=O)N2CCCCC2)cc1 | 56.6 µg/mL (≈ 118 µM) | 1110 | 0.051 µg/mL (≈ 0.106 µM) | –
5 | COC(=O)NC(=O)c1ccsc1NC(=O)c1ccc(S(=O)(=O)N2CCCC2)cc1 | 39.4 µg/mL (≈ 90.2 µM) | 395 | 0.1 µg/mL (≈ 0.229 µM) | –
6 | COC(=O)NC(=O)c1ccsc1NC(=O)c1ccc(S(=O)(=O)N2CCC(=O)CC2)cc1 | – | – | 3.52 µg/mL (≈ 7.56 µM) | –
7 | CC(C)OC(=O)NC(=O)c1ccsc1NC(=O)c1ccc(S(=O)(=O)N2CCOCC2)cc1 | 13.1 µg/mL (≈ 27.3 µM) | 29 | 0.45 µg/mL (≈ 0.934 µM) | –
8 | COC(=O)NC(=O)c1ccsc1NC(=O)c1ccc(S(=O)(=O)N2CCC(c3ccccc3)CC2)cc1 | – | – | > 32 µg/mL | –
9 | O=C(NC(=O)c1ccsc1NC(=O)c1ccc(S(=O)(=O)N2CCOCC2)cc1)OCC(F)(F)F | – | – | 30.4 µg/mL (≈ 58.4 µM) | –
10 | COC(=O)NC(=O)c1ccsc1NC(=O)c1ccc(S(=O)(=O)N2CCC2)cc1 | 17.5 µg/mL (≈ 41.3 µM) | 134 | 0.13 µg/mL (≈ 0.307 µM) | –
11 | CCN(C)S(=O)(=O)c1ccc(C(=O)Nc2sccc2C(=O)NC(=O)OC)cc1 | 10.4 µg/mL (≈ 24.5 µM) | 21 | 0.49 µg/mL (≈ 1.15 µM) | –
12 | COC(=O)NC(=O)c1ccsc1NC(=O)c1ccc(S(=O)(=O)NC23CC4CC(CC(C4)C2)C3)cc1 | – | – | 1.96 µg/mL (≈ 3.79 µM) | –
13 | CCOC(=O)NC(=O)c1ccsc1NC(=O)c1ccc(S(=O)(=O)Nc2ccc(F)cc2)cc1 | 20.5 µg/mL (≈ 41.8 µM) | 21 | 0.98 µg/mL (≈ 1.99 µM) | –
14 | O=C(Nc1sccc1C(=O)Nc1ccccn1)c1ccc(S(=O)(=O)N2CCCCC2)cc1 | – | – | 29.6 µg/mL (≈ 62.9 µM) | –
15 | CCOC(=O)NC(=O)c1ccsc1NC(=O)c1ccc(S(=O)(=O)N2CCC(OC)CC2)cc1 | 21 µg/mL (≈ 42.4 µM) | 701 | 0.03 µg/mL (≈ 0.0605 µM) | –
16 | CCOC(=O)NC(=O)c1ccsc1NC(=O)c1ccc(S(=O)(=O)Nc2ccccc2)cc1 | 14.5 µg/mL (≈ 30.6 µM) | 21 | 0.7 µg/mL (≈ 1.48 µM) | –
17 | CCOC(=O)NC(=O)c1ccsc1NC(=O)c1ccc(S(=O)(=O)Nc2ccc(C)cc2)cc1 | – | – | 3.56 µg/mL (≈ 7.3 µM) | –
18 | CCOC(=O)NC(=O)c1ccsc1NC(=O)c1ccc(S(=O)(=O)Nc2ccccn2)cc1 | – | – | 1.55 µg/mL (≈ 3.27 µM) | –
19 | CCOC(=O)NC(=O)c1ccsc1NC(=O)c1ccc(S(=O)(=O)Nc2ccc(Br)cc2)cc1 | – | – | 2.79 µg/mL (≈ 5.05 µM) | –
20 | Cc1ccnc(NC(=O)c2ccsc2NC(=O)c2ccc(S(=O)(=O)N3CCOCC3)cc2)n1 | 42.7 µg/mL (≈ 87.6 µM) | 49 | 0.87 µg/mL (≈ 1.78 µM) | –

Row | Structure (SMILES) | IC50 [1] | selectivity ratio [2] | MIC [3] | also measured
21 | COC(=O)NC(=O)c1ccsc1NC(=O)c1ccc(S(=O)(=O)N2CCC(O)CC2)cc1 | – | – | 3.67 µg/mL (≈ 7.85 µM) | –
22 | COC(=O)NC(=O)c1ccsc1NC(=O)c1ccc(S(=O)(=O)NC2CCCCC2)cc1 | > 64 µg/mL | > 70 | 0.92 µg/mL (≈ 1.98 µM) | –
23 | CCOC(=O)NC(=O)c1ccsc1NC(=O)c1ccc(S(=O)(=O)Nc2cccc(F)c2)cc1 | – | – | 1.14 µg/mL (≈ 2.32 µM) | –
24 | Cc1ccnc(NC(=O)c2ccsc2NC(=O)c2ccc(S(=O)(=O)N3CCCCC3)cc2)n1 | 32.8 µg/mL (≈ 67.5 µM) | 137 | 0.24 µg/mL (≈ 0.494 µM) | half-life at 1 µM [4]: 23.4 min; remaining at 1 µM [5]: 41.2%; pIC50 [12]: 5.77; remaining at 1 µM [7]: 7.3%; half-life at 1 µM [11]: 7.9 min
25 | COC(=O)NC(=O)c1ccsc1NC(=O)c1ccc(S(=O)(=O)N(C)C)cc1 | 16.2 µg/mL (≈ 39.3 µM) | 14 | 1.19 µg/mL (≈ 2.89 µM) | –
26 | CCOC(=O)NC(=O)c1ccsc1NC(=O)c1ccc(S(=O)(=O)Nc2ccc(OC(F)(F)F)cc2)cc1 | – | – | 26.3 µg/mL (≈ 47.2 µM) | –
27 | CCCOC(=O)NC(=O)c1ccsc1NC(=O)c1ccc(S(=O)(=O)N2CCOCC2)cc1 | – | – | 2.45 µg/mL (≈ 5.09 µM) | –
28 | CCOC(=O)NC(=O)c1ccsc1NC(=O)c1ccc(S(=O)(=O)Nc2ccc([N+](=O)[O-])cc2)cc1 | – | – | 3.61 µg/mL (≈ 6.96 µM) | –
29 | CCOC(=O)NC(=O)c1ccsc1NC(=O)c1ccc(S(=O)(=O)N2CCCCCC2)cc1 | 3.42 µg/mL (≈ 7.13 µM) | 143 | 0.024 µg/mL (≈ 0.05 µM) | –
30 | COC(=O)NC(=O)c1ccsc1NC(=O)c1ccc(S(=O)(=O)N2CCCCCC2)cc1 | 9.13 µg/mL (≈ 19.6 µM) | 42 | 0.22 µg/mL (≈ 0.473 µM) | –
31 | COC(=O)NC(=O)c1ccsc1NC(=O)c1ccc(S(=O)(=O)N2CCC(C)CC2)cc1 | 9.13 µg/mL (≈ 19.6 µM) | 40 | 0.23 µg/mL (≈ 0.494 µM) | –
32 | COC(=O)NC(=O)c1ccsc1NC(=O)c1ccc(S(=O)(=O)N2CCC(OC)CC2)cc1 | 18 µg/mL (≈ 37.4 µM) | 601 | 0.03 µg/mL (≈ 0.0623 µM) | MIC [6]: 0.25 µg/mL (≈ 0.519 µM); pIC50 [12]: 5.05; IC50 [8]: 46.1 µg/mL (≈ 95.7 µM); MIC [9]: 0.44 µg/mL (≈ 0.914 µM); IC50 [10]: 54.9 µg/mL (≈ 114 µM)
33 | CCCCNS(=O)(=O)c1ccc(C(=O)Nc2sccc2C(=O)NC(=O)OC)cc1 | 29.5 µg/mL (≈ 67.1 µM) | 105 | 0.28 µg/mL (≈ 0.637 µM) | –
34 | CCOC(=O)NC(=O)c1ccsc1NC(=O)c1ccc(S(=O)(=O)Nc2nccs2)cc1 | – | – | 7.64 µg/mL (≈ 15.9 µM) | –
35 | CCOC(=O)NC(=O)c1ccsc1NC(=O)c1ccc(S(=O)(=O)N2CCC2)cc1 | > 64 µg/mL | > 1310 | 0.049 µg/mL (≈ 0.112 µM) | MIC [6]: 0.06 µg/mL (≈ 0.137 µM); MIC [9]: 0.062 µg/mL (≈ 0.142 µM)
36 | O=C(NC(=O)c1ccsc1NC(=O)c1ccc(S(=O)(=O)N2CCCCC2)cc1)OCC(F)(F)F | – | – | 29.7 µg/mL (≈ 57.2 µM) | –
37 | C[C@H]1COc2c(N3CCN(C)CC3)c(F)cc3c(=O)c(C(=O)O)cn1c23.C[C@H]1COc2c(N3CCN(C)CC3)c(F)cc3c(=O)c(C(=O)O)cn1c23.O [LEVOFLOXACIN] | – | – | 0.33 µg/mL | MIC [6]: 1.94 µg/mL; MIC [9]: 1.87 µg/mL
38 | CO[C@H]1/C=C/O[C@@]2(C)Oc3c(C)c(O)c4c(O)c(c(/C=N/N5CCN(C)CC5)c(O)c4c3C2=O)NC(=O)/C(C)=C\C=C\[C@H](C)[C@H](O)[C@@H](C)[C@@H](O)[C@@H](C)[C@H](OC(C)=O)[C@@H]1C [RIFAMPIN] | – | – | 0.015 µg/mL (≈ 0.0182 µM) | MIC [6]: > 10 µg/mL; Activity (J774.A1): 1.03 deltalog10CFU; MIC [9]: 9.24 µg/mL (≈ 11.2 µM)
39 | CN[C@@H]1[C@H](O[C@H]2[C@H](O[C@H]3[C@H](O)[C@@H](O)[C@H](N=C(N)N)[C@@H](O)[C@@H]3N=C(N)N)O[C@@H](C)[C@]2(O)C=O)O[C@@H](CO)[C@H](O)[C@H]1O [STREPTOMYCIN] | – | – | 0.49 µg/mL (≈ 0.843 µM) | MIC [6]: > 2 µg/mL; MIC [9]: > 2 µg/mL
